Here are results for 1 compound from ChEMBL document CHEMBL2412964, “Discovery of novel tetrahydro-pyrazolo [4,3-c] pyridines for the treatment of neuropathic pain: synthesis and neuropharmacology” (Eur J Med Chem, 2013).

Broadly, the ED50 is the dose that gives a 50% effect, or the effect in half of the subjects.

Molecules are shown by their SMILES.

For this test, the system named is Rattus norvegicus. Nature of the test: Antinociceptive activity in ip dosed Wistar rat partial sciatic nerve ligation model assessed as reversal of tactile allodynia after 120 mins. It is filed as functional. The note with it: 2 h. The method, boiled down:
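Wistar rats (200–250 g) with nerve injury, compounds i.p. in 30% v/v PEG 400; dose–response curves in each sensory test (spontaneous pain and cold allodynia as paw withdrawal duration; tactile allodynia and hyperalgesia as withdrawal threshold). ED50 linearly interpolated between doses just above and below 50% response; time of peak effect recorded.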

`CCN1CCc2c(c(C(C)(C)C)nn2C(=O)Nc2ccc(C)cc2C)C1`: the median effective dose (ED50) was 36.1 mg/kg.
